Test results reported in ChEMBL document CHEMBL1153905, “Functionalized 3-benzylidene-indolin-2-ones: inducers of NAD(P)H-quinone oxidoreductase 1 (NQO1) with antiproliferative activity” (Bioorg Med Chem, 2009).

Experiments:
[1] = Cytotoxicity against mouse Hepa-1c1c7 cells after 48 hrs by MTT assay; type: cell-based; details: hepa-1c1c7, 48 h
How it was run: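 Murine hepatoma cells in α-MEM with 10% heat- and charcoal-treated fetal calf serum, passages 6–17; MTT read-out as for the cancer lines but with 48 h compound exposure. Highest concentration tested 25 µM. IC50 from survival-versus-concentration curve; mean and SD, n = 3.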

[2] = biological target: T1, CYP1A1 (Mus musculus, UniProt P00184); assay: Induction of CYP1A1 activity in mouse Hepa-1c1c7 cells assessed as induction ratio at 5 uM after 48 hrs by EROD assay relative to control; type: ADME, cell-based
T1 sequence (P00184 whole entry): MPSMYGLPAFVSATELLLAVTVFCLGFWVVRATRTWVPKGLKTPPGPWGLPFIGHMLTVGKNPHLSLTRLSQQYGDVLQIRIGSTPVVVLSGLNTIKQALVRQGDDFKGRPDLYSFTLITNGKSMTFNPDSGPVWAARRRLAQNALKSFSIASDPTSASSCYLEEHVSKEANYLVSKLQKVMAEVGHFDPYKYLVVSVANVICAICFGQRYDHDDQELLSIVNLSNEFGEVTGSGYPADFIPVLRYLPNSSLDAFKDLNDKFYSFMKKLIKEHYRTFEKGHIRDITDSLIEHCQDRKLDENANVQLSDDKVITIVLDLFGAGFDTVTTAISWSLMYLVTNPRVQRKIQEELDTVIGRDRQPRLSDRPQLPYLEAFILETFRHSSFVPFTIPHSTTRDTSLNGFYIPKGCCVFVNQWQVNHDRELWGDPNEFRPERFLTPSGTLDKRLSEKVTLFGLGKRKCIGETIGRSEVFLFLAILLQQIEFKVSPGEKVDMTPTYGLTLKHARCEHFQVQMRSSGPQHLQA
How it was run: (§1)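 Hepa1c1c7 cells were seeded at 10,000 per well and grown 24 h. They were then exposed 48 h to compound (final DMSO 0.5% v/v) at about 4 × the NQO1 CD. After a PBS wash, cells got 5 µM 7-ethoxyresorufin plus 2 mM salicylamide in medium, 37 °C, 40 min. Resorufin was read at ex 530/em 590 nm, corrected for compound fluorescence. Ratio = (F treated − blank)/(F DMSO control − blank); mean ± SD, n = 3.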

[3] = biological target: NAD(P)H dehydrogenase [quinone] 1 (Mus musculus) (UniProt Q64669); assay: Induction of NQO1 activity in mouse Hepa-1c1c7 cells assessed as induction ratio at 5 uM after 48 hrs by MTT assay relative to control; type: cell-based
How it was run: (§2)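 Hepa1c1c7 cells, 10,000 per well, 24 h, were then treated 48 h (DMSO ≤0.5%). Digitonin/EDTA lysates were assayed for menadione-dependent MTT-formazan formation using a G6P/G6PDH NADPH-generating mix with FAD at pH 7.4. The reaction ran 5 min, was stopped with dicoumarol, and read at A590. Degree of induction = (A test − blank)/(A control − blank). Ratios were read off the induction–concentration plot at the EROD test concentration.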

[4] = biological target: NAD(P)H dehydrogenase [quinone] 1 (Mus musculus) (UniProt Q64669); assay: Induction of NQO1 activity in mouse Hepa-1c1c7 cells assessed as induction ratio at 7.5 uM after 48 hrs by MTT assay relative to control; type: cell-based; how it was run: as §2
[5] = biological target: T1, CYP1A1; assay: Induction of CYP1A1 activity in mouse Hepa-1c1c7 cells assessed as induction ratio at 7.5 uM after 48 hrs by EROD assay relative to control; type: ADME, cell-based; how it was run: as §1
[6] = biological target: T1, CYP1A1; assay: Induction of CYP1A1 activity in mouse Hepa-1c1c7 cells assessed as induction ratio at 2.5 uM after 48 hrs by EROD assay relative to control; type: ADME, cell-based; how it was run: as §1
[7] = biological target: NAD(P)H dehydrogenase [quinone] 1 (Mus musculus) (UniProt Q64669); assay: Induction of NQO1 activity in mouse Hepa-1c1c7 cells assessed as induction ratio at 2.5 uM after 48 hrs by MTT assay relative to control; type: cell-based; how it was run: as §2
[8] = biological target: T1, CYP1A1; assay: Induction of CYP1A1 activity in mouse Hepa-1c1c7 cells assessed as induction ratio at 1 uM after 48 hrs by EROD assay relative to control; type: ADME, cell-based
How it was run: (§3)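 About 10,000 Hepa1c1c7 cells/well cultured 24 h, then compound (0.5% DMSO final) for 48 h, at roughly 4 × the concentration doubling NQO1 activity. After PBS wash, cells given 5 µM 7-ethoxyresorufin plus 2 mM salicylamide, 37 °C, 40 min; resorufin fluorescence ex 530/em 590 nm, corrected for compound fluorescence. Ratio = (treated − blank)/(DMSO control − blank); mean ± SD, n = 3.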

[9] = biological target: NAD(P)H dehydrogenase [quinone] 1 (Mus musculus) (UniProt Q64669); assay: Induction of NQO1 activity in mouse Hepa-1c1c7 cells assessed as induction ratio at 1 uM after 48 hrs by MTT assay relative to control; type: cell-based; how it was run: as §2
[10] = biological target: NAD(P)H dehydrogenase [quinone] 1 (Mus musculus) (UniProt Q64669); assay: Induction of NQO1 activity in mouse Hepa-1c1c7 cells assessed as induction ratio at 20 uM after 48 hrs by MTT assay relative to control; type: cell-based; how it was run: as §2
[11] = biological target: T1, CYP1A1; assay: Induction of CYP1A1 activity in mouse Hepa-1c1c7 cells assessed as induction ratio at 20 uM after 48 hrs by EROD assay relative to control; type: ADME, cell-based; how it was run: as §1
[12] = Antiproliferative activity against human CCL186 cells after 72 hrs by MTT assay; type: cell-based; details: CCL186, 72 h
How it was run: (§4)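 Cells seeded at 10,000 (MCF7), 4000 (HCT116) or 5000 (CCL186) per well and grown 24 h; MCF7 and CCL186 in EMEM with pyruvate, glutamine, 10% FBS; HCT116 in McCoy's 5A with 10% FBS. Compounds from DMSO stocks (≤1% DMSO final), 72 h exposure; MTT 0.5 mg/ml for 3 h, formazan in DMSO read at 590 nm. IC50 from sigmoidal survival curve, three separate occasions.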

[13] = system: HCT-116; assay: Antiproliferative activity against human HCT116 cells after 72 hrs by MTT assay; type: functional, cell-based; details: HCT-116, 72 h; how it was run: as §4
[14] = Selectivity ratio of IC50 for human CCL186 cells to IC50 for human HCT116 cells; type: ADME, cell-based, HCT-116; details: CCL186 cells and HCT116 cells, read-out: Ratio IC50
How it was run: (§5)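 MTT assay. MCF7 and CCL186 cells were grown in EMEM/10% FBS, HCT116 in McCoy's 5A/10% FBS. Seeding was 10,000 (MCF7), 4000 (HCT116) and 5000 (CCL186) cells per well, 24 h. Compound exposure was 72 h, DMSO ≤1% final. MTT 0.5 mg/ml for 3 h, formazan dissolved in DMSO, A590. IC50 came from sigmoidal survival curves, with 3 separate occasions per concentration. Ratio = IC50 CCL186 / IC50 of the cancer line.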

[15] = system: MCF7; assay: Antiproliferative activity against human MCF7 cells after 72 hrs by MTT assay; type: functional, cell-based; details: MCF7, 72 h; how it was run: as §4
[16] = system: MCF7; assay: Selectivity ratio of IC50 for human CCL186 cells to IC50 for human MCF7 cells; how it was run: as §5
[17] = biological target: NAD(P)H dehydrogenase [quinone] 1 (Mus musculus) (UniProt Q64669); assay: Induction of NQO1 activity in mouse Hepa-1c1c7 cells assessed as induction ratio at 0.5 uM after 48 hrs by MTT assay relative to control; type: cell-based; how it was run: as §2
[18] = biological target: T1, CYP1A1; assay: Induction of CYP1A1 activity in mouse Hepa-1c1c7 cells assessed as induction ratio at 0.5 uM after 48 hrs by EROD assay relative to control; type: ADME, cell-based; how it was run: as §3

Chain of NAD(P)H dehydrogenase [quinone] 1 (Mus musculus) (Q64669 whole entry): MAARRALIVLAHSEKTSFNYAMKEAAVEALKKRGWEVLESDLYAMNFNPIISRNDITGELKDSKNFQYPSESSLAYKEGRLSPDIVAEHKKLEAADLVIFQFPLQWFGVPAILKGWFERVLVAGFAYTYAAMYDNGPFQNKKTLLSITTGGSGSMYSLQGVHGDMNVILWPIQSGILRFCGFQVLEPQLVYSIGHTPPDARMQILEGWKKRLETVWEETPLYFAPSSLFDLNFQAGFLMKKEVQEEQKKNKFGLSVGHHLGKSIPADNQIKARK

## COc1cc(/C=C2/C(=O)Nc3ccccc32)ccc1O
[1]
  IC50: 14.6 µM
[2]
  fold induction at 48 h, 5 µM: 1.32
[3]
  Ratio: 4

## N#Cc1ccc(/C=C2/C(=O)Nc3ccccc32)cc1
[1]
  IC50: > 25 µM

## Cc1ccc(/C=C2/C(=O)Nc3ccccc32)cc1
[1]
  IC50: > 25 µM
[4]
  Ratio: 3.05
[5]
  fold induction at 48 h, 7.5 µM: 1.07

## O=C1Nc2ccccc2/C1=C\c1ccc(F)cc1Cl
[1]
  IC50: > 25 µM
[6]
  fold induction at 48 h, 2.5 µM: 1.2
[7]
  Ratio: 3.52

## O=C1Nc2ccccc2/C1=C\c1ccccc1
[1]
  IC50: > 25 µM
[2]
  fold induction at 48 h, 5 µM: 1.01
[3]
  Ratio: 5.13

## O=C1Nc2ccccc2/C1=C\c1c[nH]c2ccccc12
[1]
  IC50: > 25 µM
[8]
  fold induction at 48 h, 1 µM: 1.28
[9]
  Ratio: 4.33

## Cc1ccc(CC2C(=O)Nc3ccccc32)cc1 (stereo unspecified)
[1]
  IC50: > 25 µM

## COc1ccc(/C=C2/C(=O)Nc3cc(Cl)ccc32)cc1O
[1]
  IC50: > 25 µM
[8]
  fold induction at 48 h, 1 µM: 2.33
[9]
  Ratio: 5.09

## O=C1Nc2ccccc2/C1=C\c1cc(O)cc(O)c1
[1]
  IC50: > 25 µM
[10]
  Ratio: 3.82
[11]
  fold induction at 48 h, 20 µM: 1.04

## COc1cc(/C=C2/C(=O)Nc3ccccc32)cc(OC)c1
[1]
  IC50: 16 µM
[12]
  IC50: 23.6 µM
[13]
  IC50: 5.8 µM
[14]
  selectivity ratio: 2.2
[15]
  IC50: 10.5 µM
[16]
  Ratio IC50: 4.1

## COc1ccc(/C=C2/C(=O)Nc3ccccc32)c(O)c1
[1]
  IC50: > 25 µM
[6]
  fold induction at 48 h, 2.5 µM: 2.35
[7]
  Ratio: 3.59

## O=C1Nc2ccccc2/C1=C\c1ccccc1F
[1]
  IC50: > 25 µM
[2]
  fold induction at 48 h, 5 µM: 1.26
[3]
  Ratio: 6.8

## COc1cccc(/C=C2/C(=O)Nc3cc(F)ccc32)c1
[1]
  IC50: 9.8 µM
[8]
  fold induction at 48 h, 1 µM: 1.25
[9]
  Ratio: 3.21

## O=C1Nc2ccccc2/C1=C\c1cccc(Cl)c1
[1]
  IC50: 5.9 µM
[17]
  Ratio: 4.47
[18]
  fold induction at 48 h, 0.5 µM: 1.21

## O=C1Nc2ccccc2/C1=C\c1ccc(F)cc1
[1]
  IC50: > 25 µM
[10]
  Ratio: 5.69
[11]
  fold induction at 48 h, 20 µM: 1.64

## COc1ccc(/C=C2/C(=O)Nc3ccccc32)cc1
[1]
  IC50: > 25 µM
[2]
  fold induction at 48 h, 5 µM: 1.04
[3]
  Ratio: 4.5

## Cc1ccccc1/C=C1/C(=O)Nc2ccccc21
[1]
  IC50: > 25 µM
[2]
  fold induction at 48 h, 5 µM: 1.66
[3]
  Ratio: 4.45

## O=C1Nc2ccccc2/C1=C\c1ccccc1O
[1]
  IC50: > 25 µM
[10]
  Ratio: 3.35
[11]
  fold induction at 48 h, 20 µM: 1.02

## O=C1Nc2ccccc2/C1=C\c1ccc2ccccc2c1
[1]
  IC50: > 25 µM
[6]
  fold induction at 48 h, 2.5 µM: 1.06
[7]
  Ratio: 4.61

## O=C1Nc2ccccc2/C1=C\c1cccc(F)c1
[1]
  IC50: > 25 µM
[4]
  Ratio: 4.19
[5]
  fold induction at 48 h, 7.5 µM: 1.11

## COc1ccc(/C=C2\Nc3ccccc3C2=O)cc1O
[1]
  IC50: > 25 µM
[4]
  Ratio: 4.21
[5]
  fold induction at 48 h, 7.5 µM: 1.38

## Cc1cccc(/C=C2/C(=O)Nc3ccccc32)c1
[1]
  IC50: > 25 µM
[8]
  fold induction at 48 h, 1 µM: 1.08
[9]
  Ratio: 4.04

## O=C1Nc2ccccc2/C1=C\c1cccc(O)c1
[1]
  IC50: > 25 µM
[2]
  fold induction at 48 h, 5 µM: 1.11
[3]
  Ratio: 3.94

## COc1ccccc1/C=C1/C(=O)Nc2ccccc21
[1]
  IC50: > 25 µM
[8]
  fold induction at 48 h, 1 µM: 2.48
[9]
  Ratio: 4.03

## O=C1Nc2ccccc2/C1=C\c1ccncc1
[1]
  IC50: > 25 µM
[10]
  Ratio: 2.08
[11]
  fold induction at 48 h, 20 µM: 1.01

## O=C1Nc2ccccc2/C1=C\c1ccc(Cl)cc1
[1]
  IC50: 6.7 µM
[6]
  fold induction at 48 h, 2.5 µM: 1.06
[7]
  Ratio: 3.67

## COc1cccc(/C=C2/C(=O)Nc3ccc(Cl)cc32)c1
[1]
  IC50: 17.5 µM
[6]
  fold induction at 48 h, 2.5 µM: 1.32
[7]
  Ratio: 4.34

## O=C1Nc2ccccc2/C1=C\c1ccccc1C(F)(F)F
[1]
  IC50: > 25 µM
[10]
  Ratio: 2.96
[11]
  fold induction at 48 h, 20 µM: 1.2

## COc1cccc(/C=C2/C(=O)Nc3ccccc32)c1
[1]
  IC50: > 25 µM
[8]
  fold induction at 48 h, 1 µM: 1.26
[9]
  Ratio: 4.21

## COc1cccc(/C=C2\Nc3ccccc3C2=O)c1
[1]
  IC50: 21.2 µM
[2]
  fold induction at 48 h, 5 µM: 1.13
[3]
  Ratio: 3.88

## COc1cccc(/C=C2/C(=O)N(C)c3ccccc32)c1
[1]
  IC50: > 25 µM
[2]
  fold induction at 48 h, 5 µM: 1.18
[3]
  Ratio: 4.78

## COc1cccc(CC2C(=O)Nc3ccccc32)c1 (stereo unspecified)
[1]
  IC50: > 25 µM
[10]
  Ratio: 2.23
[11]
  fold induction at 48 h, 20 µM: 1.78

## COc1ccc(/C=C2/C(=O)N(C)c3ccccc32)cc1O
[1]
  IC50: 15.5 µM
[2]
  fold induction at 48 h, 5 µM: 1.08
[3]
  Ratio: 2.64

## CCc1ccc(/C=C2/C(=O)Nc3ccccc32)cc1
[1]
  IC50: > 25 µM
[4]
  Ratio: 4.96
[5]
  fold induction at 48 h, 7.5 µM: 1.08
